Test results from PubChem BioAssay AID504383 (The Scripps Research Institute Molecular Screening Center, 2011).
The campaign covered roughly 2,500 compounds. About 1,200 (48%) were called active. So high a share suggests a set chosen from earlier hits. Some of the results follow. Values without a mark were called inactive.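 Rule for the calls: active = mean activation above the low control average plus 3 SD, as set in the primary screen (cut at about 12% in these data); inactive = the rest.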

These compounds were tested against Troponin I, cardiac muscle (Homo sapiens) + Troponin T, cardiac muscle (Homo sapiens) + Troponin C, slow skeletal and cardiac muscles (Homo sapiens) (UniProt P19429+P45379+P63316) (assay: cardiac RTF calcium sensitivity activators, confirmation, biochemical, IANBD-TnC fluorescence, triplicate (AID 504383;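 note: 0% = DMSO at 0.472 mM calcium and 100% = DMSO at 2.9 mM calcium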)). Details: IANBD-labeled cardiac RTF, Ca2+ sensitivity fluorescence; at 7.2 µM; hits give high values; scaled from EC20 to saturating calcium; tested at EC20 calcium, 0.472 mM.
How it was run: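 Assay system: labelled regulated thin filaments / Timing: 15 min at 25 °C / Detection: fluorescence intensity of labelled filaments / Measure: fluorescence gain scaled between EC20 and EC100 calcium controls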

Row | SMILES | activation
1 | COC(=O)c1ccc(S(=O)(=O)N2CCC(O)CC2)n1C | 30.3% (active)
2 | Brc1ccc(C2=CC(c3ccco3)n3ncnc3N2)cc1 (stereo not drawn) | 7.55%
3 | CC1CC(C)CN(S(=O)(=O)N2CCCC(C(=O)NC3CCCCC3)C2)C1 (stereo not drawn) | 219% (active)
4 | N#CC1=C(N)Oc2cc(O)c(Cl)cc2C1c1ccccc1F (stereo not drawn) | 162% (active)
5 | O=C(CS(=O)(=O)c1cn(Cc2ccc(F)cc2)c2ccccc12)N1CCOCC1 | 1.62%
6 | Nc1ccc2c3c(cccc13)CC2 | 6.56%
7 | Cc1ccc(S(=O)(=O)c2c(N)n(Cc3ccco3)c3nc4ccccc4nc23)cc1 | 8.53%
8 | CC(=O)Nc1ccc(N2C(=O)c3cccc4c(O)ccc(c34)C2=O)cc1 | 2.36%
9 | CC(C)CNC(=S)NC(=O)c1ccccc1Cl | 106% (active)
10 | C[C@@H](C(=O)N1CCNCC1)n1cc(CCCN=C(N)N)nn1 | 107% (active)
11 | Cc1cccc(C)c1NC(=O)CN(C1CCCCC1)S(C)(=O)=O | 9.63%
12 | Cc1ccc(C(C(=O)NC(C)(C)C)N(C(=O)c2csnn2)C2CC2)cc1 (stereo not drawn) | 100% (active)
13 | Fc1ccc(C2=CC(c3ccco3)n3ncnc3N2)cc1 (stereo not drawn) | 18.9% (active)
14 | O=C1N/C(=C\c2ccc(N3CCOCC3)c(F)c2)C(=O)N1Cc1ccccc1 | 5.84%
15 | COc1ccc(NC(=O)CNS(=O)(=O)c2cccs2)cc1 | 7.87%
16 | CCN1CC=C2C(C#N)=C(N)C(C#N)(C#N)C(CCc3ccccc3)C2C1 (stereo not drawn) | 11.4%
17 | O=C(Nc1ccc(C(=O)N2CCOCC2)cc1)Nc1cccc(Cl)c1 | 47.5% (active)
18 | Cc1cc(N/C=C\c2nnnn2-c2ccc(F)cc2)no1 | 979% (active)
19 | CCN(CC)c1ccc2c(c1)OC(N)=C(C#N)C2c1cccnc1 (stereo not drawn) | 15.4% (active)
20 | O=C(c1ccccc1)c1ccc(O)cc1O | 89.6% (active)
21 | Cc1ccc(-c2csc(NC(=O)CSc3nc4ccccc4o3)n2)cc1 | 2.75%
22 | CC(C)C(=O)c1cc2c(cc1NC(=O)c1ccccc1)OCCO2 | 3.91%
23 | O=C(NCC1CC1)c1cccc2c1C(=O)c1ccc(N3CCCC3)cc1S2(=O)=O | 183% (active)
24 | COC(=O)C(C)n1cnc2c(nnn2Cc2ccc(Cl)cc2)c1=O (stereo not drawn) | 12.4% (active)
25 | CCN1/C(=C/c2ccc3cc(C)ccc3[n+]2CC)Sc2ccc3sccc3c21 | 11.7% (active)

Row | SMILES | activation
26 | O[C@@H]1CN(C2CCCCC2)CC[C@H]1N1CCN(CCc2ccccc2)CC1 | 18.1% (active)
27 | CN1CCc2c(sc(/N=C/c3ccco3)c2C(N)=O)C1 | 10.3%
28 | Cc1[nH]c(=O)c(C#N)c(C)c1Cl | 9.65%
29 | CCCN1C(=O)c2ccccc2NC1c1ccc(O)c(OCC)c1 (stereo not drawn) | 14.5% (active)
30 | O=C(Nc1ccccc1F)C(=Cc1sc(N2CCOCC2)nc1-c1ccccc1)C(=O)Nc1ccccc1F | -0.07%
31 | O=C(CC1C(=O)N(c2ccc(Cl)cc2)C(=S)N1CCc1ccncc1)Nc1ccc(F)cc1 (stereo not drawn) | 3.64%
32 | O=C(NCc1cccc(F)c1)c1cccc2c1C(=O)c1ccc(N3CCCC3)cc1S2(=O)=O | 8.28%
33 | Cn1c(=O)c(NCCc2ccccc2)c2c3c(cccc31)C(=O)c1ccccc1-2 | 2.98%
34 | Brc1ccc(-c2noc(-c3ccccn3)n2)o1 | 5.39%
35 | CCN1C(=O)/C(=C/C=C2/CCCN2C)OC1=S | 12.9% (active)
36 | COc1ccc(CCNC(=O)c2ccccc2OCc2c(C)noc2C)cc1 | 7.09%
37 | COc1cccc2cc(-c3nc(-c4cccs4)cs3)c(=O)oc12 | 3.53%
38 | Cc1cc2oc3ccc(NCCCn4ccnc4)cc3c(=O)c2cc1C | 1.5%
39 | N#C/C(=C\c1ccc(N2CCOCC2)o1)C(=O)N1CCOCC1 | 6.09%
40 | CCc1cc(=O)n2c([nH]c3ccccc32)c1C#N | 3.83%
41 | O=C(O)CSc1ncnc2scc(-c3ccc(Br)cc3)c12 | 11.7% (active)
42 | CCOC(=O)/C(C#N)=C(C)/C=C1\Sc2ccccc2N1CC | 11.9% (active)
43 | O=C(NCC1CCCO1)c1c(O)nc2sccn2c1=O (stereo not drawn) | 17.7% (active)
44 | COc1cccc(/C=N/c2nc3ccccc3[nH]2)c1O | 6.09%
45 | O=C(COC(=O)C1CCCCC1)Nc1ccc([N+](=O)[O-])cc1 | 82.4% (active)
46 | CC(C)CC1C(C#N)=C(N)SC(N)=C1C#N | 4.27%
47 | O=C(CSc1ccc(Cl)cc1)Nc1cccc(NC(=O)c2ccco2)c1 | 9.78%
48 | CC(=O)n1c(C=Nc2ccc(Cl)cc2)c(O)c2ccccc21 | 10.7%
49 | Nc1ccc2nc(-c3ccccc3)cnc2c1 | 83.1% (active)
50 | O=C(Nc1nc(-c2nc3ccccc3s2)cs1)C1COc2ccccc2O1 (stereo not drawn) | 43.4% (active)

Row | SMILES | activation
51 | CCCCNc1nc(-c2ccccc2)nc(-n2ccnc2)n1 | 15.9% (active)
52 | Cn1ncc(Cl)c1C(=O)Nc1cccc(Cl)c1 | 5.51%
53 | O=C(Nc1ccccc1)NC1CS(=O)(=O)CC1O (stereo not drawn) | 149% (active)
54 | O=C(O)CCCN1C(=O)/C(=C/c2cn(-c3ccccc3)nc2-c2cccs2)SC1=S | 150% (active)
55 | NC(=O)c1cc2ccc(O)cc2oc1=NCc1ccccc1 | 6.57%
56 | Cc1cc(C)nc(NC(=O)c2ccc(Cl)c(Cl)c2)n1 | 12.3% (active)
57 | O=S(=O)(c1ccc(F)cc1)N1CCN(CCOc2ccccc2)CC1 | 956% (active)
58 | COc1cc(/C=C/c2sc3ccccc3[n+]2CCCS(=O)(=O)[O-])ccc1O | 7.82%
59 | Cc1c(C)[n+](=O)c(-c2ccc(Br)cc2)c(C)n1[O-] | 1060% (active)
60 | COc1ccc(/C=C2\Oc3cc(OCC(=O)N4CCC[C@H]4C(=O)O)ccc3C2=O)c(OC)c1 | 17.4% (active)
61 | O=C(Cn1c(=O)c(=O)n(Cc2ccccc2)c2ccc(Cl)cc21)Nc1ccc(F)cc1F | 1.32%
62 | CCN(CC)c1ccc(/C=C2/SC(=O)N(C(C)C)C2=O)o1 | 15.2% (active)
63 | Cc1ccc(-c2nc3sc(C#N)c(N)n3c(=O)c2C#N)cc1 | 6.97%
64 | CCCOc1cc(N(CC)CC)ccc1/C=C(/C#N)c1nc2ccc(C)cc2[nH]1 | 30.9% (active)
65 | O=C(NCc1ccc(Cl)cc1)C1CCN(c2cnccn2)CC1 | 68.5% (active)
66 | CCOC(=O)N1CCC(NC(=O)c2cccs2)CC1 | 6.98%
67 | O=C(CN1C(=O)c2ccccc2C1=O)NCc1ccc(N2CCOCC2)cc1 | 12.4% (active)
68 | N#C/C(=C\c1ccc(N2CCCCC2)o1)C(=O)Nc1cccc(Br)c1 | 5.9%
69 | CC1(OC(=O)CCc2ccccc2)C(=O)C=C2C=C(c3ccc(C#N)cc3)N(C3CCCC3)C=C2C1=O (stereo not drawn) | 5.7%
70 | CCOC(=O)N1CCC(NC(=O)c2cnn3c2NC(c2ccco2)CC3C(F)(F)F)CC1 (stereo not drawn) | 18% (active)
71 | O=C1c2cccc3c([N+](=O)[O-])ccc(c23)C(=O)N1Cc1cccnc1 | 3.03%
72 | O=C(CSC1CC(=O)N(c2ccc(C(=O)O)cc2)C1=O)Nc1ccc2ccccc2c1 (stereo not drawn) | 1.35%
73 | COc1ccc(N=Cc2cc3c(cc2O)OC(N)=C(C#N)C3c2ccccc2)cc1 (stereo not drawn) | 95.8% (active)
74 | O=C(CSc1nnc(-c2ccco2)o1)NC1CCCCC1 | 6.06%
75 | COc1cc(N2CCCC2)c(OC)cc1/C=C1/NC(=S)NC1=O | 113% (active)

Row | SMILES | activation
76 | Cc1cc(C)nc(NS(=O)(=O)c2ccc(NC(=O)CSc3nc4ccccc4[nH]3)cc2)n1 | 8.08%
77 | Cc1cc(C)c(C(N)=O)c(Nc2ccc(F)cc2)n1 | 1.65%
78 | O=C(Cn1cnc2ccccc2c1=O)c1ccc(Br)cc1 | 424% (active)
79 | Cc1ccccc1-n1nnnc1SCC(C)C | 103% (active)
80 | O=C(O)c1cc(-c2ccc(/C=C3/SC(=S)N(Cc4ccccc4)C3=O)o2)ccc1Cl | 5.81%
81 | CN(C)C(CNC(=O)CSc1nc2ccccc2c(=O)n1Cc1ccco1)c1ccccc1 (stereo not drawn) | 12.1% (active)
82 | CCCn1c(=N)n(CC(O)c2ccco2)c2ccccc21 (stereo not drawn) | 2.41%
83 | COc1ccc(-c2csc(N3CCN(c4cc5c(cc4Cl)nc(-c4ccncc4)n5CCOCCO)CC3)n2)cc1 | 2.85%
84 | CCOc1ccc(-n2c(SCC(=O)Nc3ccc(OC)cc3OC)nc3c(c2=O)SCC3)cc1 | 13.3% (active)
85 | CCOc1cc(/C=C2\N=C(SC(C)C(N)=O)N(c3ccc(OC(F)F)cc3)C2=O)ccc1O (stereo not drawn) | 32.1% (active)
86 | COC1=CC2(O)CCCC2=CC1=O (stereo not drawn) | 6.42%
87 | CC(=O)c1cccc(-n2c(CCC(=O)O)ccc2-c2ccccc2)c1 | 7.99%
88 | Cc1nc([N+](=O)[O-])c(Sc2nc3ccccc3n2C)n1Cc1ccccc1 | 46.8% (active)
89 | CN1C=CC2=C(C#N)C(N)C(C#N)(C#N)C(c3ccccc3)C2C1 (stereo not drawn) | 4.16%
90 | O=C(Nc1nccs1)C1CCN(S(=O)(=O)c2ccccc2)CC1 | 1030% (active)
91 | O=C(Nc1ccc(Cl)cn1)C1CCN(S(=O)(=O)c2cccs2)CC1 | 242% (active)
92 | Cc1ccc(S(=O)(=O)Nc2ccccc2N(C)S(=O)(=O)c2ccc(C)cc2)cc1 | 9.04%
93 | O=C(CSc1ccc(Cl)cc1)Nc1nnc(-c2cccc([N+](=O)[O-])c2)s1 | -1.31%
94 | CC(OC(=O)/C(C#N)=C/c1ccc(N(C)C)cc1)C(=O)N(C)c1ccccc1 (stereo not drawn) | 17.5% (active)
95 | CN(C)S(=O)(=O)c1ccc2c(c1)/C(=C/c1cc3c([nH]1)CCCC3)C(=O)N2 | 18.2% (active)
96 | C=COc1ccc(N2C(=O)c3ccccc3OC2C)cc1 (stereo not drawn) | 32.1% (active)
97 | Cn1c(=O)c2cc(NCc3ccccc3)nnc2n(C)c1=O | 13.9% (active)
98 | CC(C)NC(=O)/C(C#N)=C/c1ccc(N(C)C)o1 | 7.34%
